Measurements published in ChEMBL document CHEMBL5058577, “EUbOPEN Chemogenomics Library 2 (Multiplex)” (2022).

Test system: HEK-293T
Test: Multiplex assay against HEK293T
Format: toxicity, cell-based
Settings: human
Summary of the method: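 Imaging took place on a CQ1 microscope at 37°C and 5% CO2 once compound had been added to live cells stained at seeding with Hoechst33342, BioTracker Green Microtubule Cytoskeleton Dye, MitoTracker Red and Annexin V Alexa Fluor 680. CellPathfinder machine-learning gating classed cells as Hoechst high-intensity objects or normal cells, classed normal cells as having healthy, pyknosed or fragmented nuclei, and classed pyknosed cells as mitotic or apoptotic. Tubulin, mitochondrial-mass and membrane-permeability phenotypes are per cents of the healthy-nucleus cells.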

[1] = 12 h, 1 µM, compound concentration 1 uM, replicate 1
[2] = 12 h, 1 µM, compound concentration 1 uM, replicate 2
[3] = 12 h, 10 µM, compound concentration 10 uM, replicate 1
[4] = 12 h, 10 µM, compound concentration 10 uM, replicate 2
[5] = 24 h, 1 µM, compound concentration 1 uM, replicate 1
[6] = 24 h, 1 µM, compound concentration 1 uM, replicate 2
[7] = 24 h, 10 µM, compound concentration 10 uM, replicate 1
[8] = 24 h, 10 µM, compound concentration 10 uM, replicate 2
[9] = 48 h, 1 µM, compound concentration 1 uM, replicate 1
[10] = 48 h, 1 µM, compound concentration 1 uM, replicate 2
[11] = 48 h, 10 µM, compound concentration 10 uM, replicate 1
[12] = 48 h, 10 µM, compound concentration 10 uM, replicate 2

O=C(CCCc1ccccc1)Nc1nc2ccccc2c(=O)s1
Population Apoptotic (%) [1]: 30% | Population Fragmented Nuclei (%) [1]: 4% | Population Healthy Nuclei (%) [1]: 83% | Population Hoechst High Intensity Objects (%) [1]: 6% | Population Membrane Permeable-Phenotype (%) [1]: 0% | Population Mitochondria Different-Phenotype (%) [1]: 37% | Population Mitotic Cells (%) [1]: 70% | Population Normal (%) [1]: 93% | Population Pyknosed Nuclei (%) [1]: 11% | Population Tubulin-Different-Phenotype (%) [1]: 32% | Total Cell Count [1]: 372 | Population Apoptotic (%) [2]: 43% | Population Fragmented Nuclei (%) [2]: 7% | Population Healthy Nuclei (%) [2]: 74% | Population Hoechst High Intensity Objects (%) [2]: 13% | Population Mitochondria Different-Phenotype (%) [2]: 63% | Population Mitotic Cells (%) [2]: 56% | Population Normal (%) [2]: 86% | Population Pyknosed Nuclei (%) [2]: 17% | Population Tubulin-Different-Phenotype (%) [2]: 36% | Total Cell Count [2]: 267 | Population Apoptotic (%) [3]: 30% | Population Fragmented Nuclei (%) [3]: 10% | Population Healthy Nuclei (%) [3]: 80% | Population Hoechst High Intensity Objects (%) [3]: 9% | Population Membrane Permeable-Phenotype (%) [3]: 0% | Population Mitochondria Different-Phenotype (%) [3]: 47% | Population Mitotic Cells (%) [3]: 69% | Population Normal (%) [3]: 90% | Population Pyknosed Nuclei (%) [3]: 9% | Population Tubulin-Different-Phenotype (%) [3]: 27% | Total Cell Count [3]: 555 | Population Apoptotic (%) [4]: 44% | Population Fragmented Nuclei (%) [4]: 7% | Population Healthy Nuclei (%) [4]: 74% | Population Hoechst High Intensity Objects (%) [4]: 27% | Population Mitochondria Different-Phenotype (%) [4]: 68% | Population Mitotic Cells (%) [4]: 55% | Population Normal (%) [4]: 72% | Population Pyknosed Nuclei (%) [4]: 17% | Population Tubulin-Different-Phenotype (%) [4]: 26% | Total Cell Count [4]: 371 | Population Apoptotic (%) [5]: 20% | Population Fragmented Nuclei (%) [5]: 8% | Population Healthy Nuclei (%) [5]: 81% | Population Hoechst High Intensity Objects (%) [5]: 5% | Population Membrane Permeable-Phenotype (%) [5]: 1% | Population Mitochondria Different-Phenotype (%) [5]: 21% | Population Mitotic Cells (%) [5]: 79% | Population Normal (%) [5]: 94% | Population Pyknosed Nuclei (%) [5]: 10% | Population Tubulin-Different-Phenotype (%) [5]: 15% | Total Cell Count [5]: 538 | Population Apoptotic (%) [6]: 45% | Population Fragmented Nuclei (%) [6]: 9% | Population Healthy Nuclei (%) [6]: 78% | Population Hoechst High Intensity Objects (%) [6]: 8% | Population Membrane Permeable-Phenotype (%) [6]: 0% | Population Mitochondria Different-Phenotype (%) [6]: 38% | Population Mitotic Cells (%) [6]: 54% | Population Normal (%) [6]: 91% | Population Pyknosed Nuclei (%) [6]: 12% | Population Tubulin-Different-Phenotype (%) [6]: 13% | Total Cell Count [6]: 370 | Population Apoptotic (%) [7]: 33% | Population Fragmented Nuclei (%) [7]: 10% | Population Healthy Nuclei (%) [7]: 80% | Population Hoechst High Intensity Objects (%) [7]: 6% | Population Membrane Permeable-Phenotype (%) [7]: 0% | Population Mitochondria Different-Phenotype (%) [7]: 38% | Population Mitotic Cells (%) [7]: 66% | Population Normal (%) [7]: 93% | Population Pyknosed Nuclei (%) [7]: 9% | Population Tubulin-Different-Phenotype (%) [7]: 29% | Total Cell Count [7]: 661 | Population Apoptotic (%) [8]: 52% | Population Fragmented Nuclei (%) [8]: 8% | Population Hoechst High Intensity Objects (%) [8]: 24% | Population Mitochondria Different-Phenotype (%) [8]: 47% | Population Mitotic Cells (%) [8]: 47% | Population Normal (%) [8]: 75% | Population Pyknosed Nuclei (%) [8]: 11% | Population Tubulin-Different-Phenotype (%) [8]: 20% | Total Cell Count [8]: 444 | Population Apoptotic (%) [9]: 20% | Population Fragmented Nuclei (%) [9]: 11% | Population Healthy Nuclei (%) [9]: 82% | Population Hoechst High Intensity Objects (%) [9]: 2% | Population Membrane Permeable-Phenotype (%) [9]: 1% | Population Mitochondria Different-Phenotype (%) [9]: 15% | Population Mitotic Cells (%) [9]: 79% | Population Normal (%) [9]: 97% | Population Pyknosed Nuclei (%) [9]: 6% | Population Tubulin-Different-Phenotype (%) [9]: 11% | Total Cell Count [9]: 820 | Population Apoptotic (%) [10]: 38% | Population Fragmented Nuclei (%) [10]: 10% | Population Healthy Nuclei (%) [10]: 80% | Population Hoechst High Intensity Objects (%) [10]: 4% | Population Membrane Permeable-Phenotype (%) [10]: 0% | Population Mitochondria Different-Phenotype (%) [10]: 28% | Population Mitotic Cells (%) [10]: 61% | Population Normal (%) [10]: 95% | Population Pyknosed Nuclei (%) [10]: 8% | Population Tubulin-Different-Phenotype (%) [10]: 13% | Total Cell Count [10]: 534 | Population Apoptotic (%) [11]: 22% | Population Fragmented Nuclei (%) [11]: 14% | Population Healthy Nuclei (%) [11]: 79% | Population Hoechst High Intensity Objects (%) [11]: 4% | Population Membrane Permeable-Phenotype (%) [11]: 0% | Population Mitochondria Different-Phenotype (%) [11]: 21% | Population Mitotic Cells (%) [11]: 77% | Population Normal (%) [11]: 95% | Population Pyknosed Nuclei (%) [11]: 6% | Population Tubulin-Different-Phenotype (%) [11]: 16% | Total Cell Count [11]: 984 | Population Apoptotic (%) [12]: 68% | Population Fragmented Nuclei (%) [12]: 13% | Population Healthy Nuclei (%) [12]: 77% | Population Hoechst High Intensity Objects (%) [12]: 11% | Population Membrane Permeable-Phenotype (%) [12]: 1% | Population Mitochondria Different-Phenotype (%) [12]: 30% | Population Mitotic Cells (%) [12]: 31% | Population Normal (%) [12]: 88% | Population Pyknosed Nuclei (%) [12]: 9% | Total Cell Count [12]: 567
